PubChem BioAssay
Records with an inconclusive call do not appear.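 How the source made its calls, unless noted: active means RAM network inhibition above 8.4% in each of two replicates, 3 SD over the compound average; inconclusive means above 8.4% inhibition in only one replicate; inactive means 8.4% inhibition or less in each replicate.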

How the values were obtained:
[1] = S. cerevisiae growth inhibition in permissive medium (OD615), pilot counter-assay for S. cerevisiae lifespan shortening project, permissive growth control (AID 705;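 active means growth inhibition above 25% in both replicates, a cutoff set 3 SD above the mean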); settings: OD615, 24 h, at 10 µM, active compounds read high
Outline: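 Material: engineered DeaD yeast; compound dosing: one dose 10 µM, DMSO 0.25% final; measure: yeast growth inhibition indicated by reduced 24 h OD615; detection: OD615 turbidity read; incubation: cells pre-grown 4 h, then 24 h compound exposure, 30 °C humidified; medium: permissive synthetic complete medium with raffinose and galactose carbon sources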

[2] = S. cerevisiae growth inhibition in restrictive medium, OD615, pilot screen, restrictive growth control, yeast lifespan reduction project (AID 706;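 active means growth inhibition above a set limit, 3 SD over mean compound inhibition, in both replicates, cut at about 43% in these data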;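 further: modified DeaD lifespan yeast strain shifted to restrictive glucose medium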); settings: OD615, 48 h, at 10 µM, active compounds read high
Outline: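 material = engineered S. cerevisiae DeaD strain | medium = glucose-based CSMM-D restrictive medium | times = 4 h pre-incubation, 48 h exposure at 30 °C | technique = OD615 absorbance reading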

[3] = doxorubicin toxicity protection in MRP-1 cells – H69AR cells, CellTiter-Glo, duplicate, MRP-1 activator project, pilot screen (AID 807;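 active means viability increase at or above a cutoff of the median across tested compounds plus 3 SD, cut at about 8.5% in these data, passing the limit was not always enough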;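 further: compound pretreatment 18-22 h then 72 h combined with doxorubicin; 0% = doxorubicin alone and 100% = vehicle without doxorubicin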); settings: H69AR viability with doxorubicin, CellTiter-Glo luminescence; at 10 µM; active compounds read high
[4] = viability of HCT116 without oncogenic beta-catenin – human colon tumor cells, pilot screen (AID 823;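 active means cell viability at or below a set limit in both duplicate runs, the limit being the all-compound median minus 4 SD, cut at about 23% in these data, passing the limit was not always enough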;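 further: 0% = wells killed by 20 µM Hyamine and 100% = untreated DMSO cell wells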); settings: HCT116 beta-catenin knockout viability, CellTiter-Glo, 60 h; at 10 µM; active compounds read low
[5] = viability of PTEN-null HCT116 cells – cell-based, HCT116 clonal line, CellTiter-Glo, pilot screen (AID 824;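 active means viability at or below 27.92% in each of two runs, the all-compound median minus 4 SD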;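 further: 0% = 20 µM Hyamine control and 100% = vehicle cell control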); settings: HCT116 PTEN-deleted viability, 60 h, at 10 µM, active compounds read low
[6] = RAM pathway blockade in budding yeast – dse1pr::URA3 reporter, 5-FOA selection, pilot screen (AID 869;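 active means inhibition over a set limit, the all-compound mean plus 3 SD, in both replicate runs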;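 further: 0% = DMSO wells with no growth and 100% = 10 µM 1-NA-PP1 with full growth; RAM network block rescues cells from 5-FOA so hits raise OD615 growth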); settings: S. cerevisiae dse1pr::URA3 5-FOA growth, OD615, 2 d; at 10 µM; active compounds read high; strain carries analog-sensitive mutant Cbk1 kinase
[7] = RAM signaling pathway blockade in yeast – S. cerevisiae, Pdr1DBD-CYC8 efflux-inhibited sensitized strain, primary screen (AID 1298);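 further: 0% = DMSO untreated cells without growth and 100% = 10 µM 1-NA-PP1 full growth; higher means more yeast growth rescued from 5-FOA killing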; settings: S. cerevisiae cbk1-as DSE1-URA3 strain, 5-FOA growth OD615, 2 d; at 50 µM; active compounds read high

OCCOCCNc1ncnc2nc[nH]c12
inactive: growth inhibition [1] -8.26% | growth inhibition [2] -0.86% | viability increase [3] -0.43% | viability [4] 106% | viability [5] 101% | inhibition [6] 1.8% | RAM network inhibition [7] -0.28%

O=C(C1CC1)N1CCc2cc(Br)cc(S(=O)(=O)NC3CCCCC3)c21
inactive: growth inhibition [1] -3.11% | growth inhibition [2] -25.8% | viability increase [3] 1.71% | viability [4] 88.5% | viability [5] 89.4% | inhibition [6] 0.275% | RAM network inhibition [7] 5.54%

Cc1cc(NC(=O)CSc2nc3c([nH]c4ccccc43)c(=O)n2-c2cccc(C(F)(F)F)c2)no1
inactive: growth inhibition [1] -8.72% | growth inhibition [2] -3.21% | viability increase [3] -4.01% | viability [4] 75.1% | viability [5] 66.7% | inhibition [6] 2.41% | RAM network inhibition [7] 1.08%

CCCc1nnc(NC(=O)CCC(=O)O)s1
inactive: growth inhibition [1] -4.72% | growth inhibition [2] -1.89% | viability increase [3] -1.02% | viability [4] 92.8% | viability [5] 95.4% | inhibition [6] 0.765% | RAM network inhibition [7] 0%

Cc1[nH]c(=O)[nH]c(=O)c1S(=O)(=O)N1CCCC(C(=O)N2CCC(Cc3ccccc3)CC2)C1 (stereo unspecified)
inactive: growth inhibition [1] -7.81% | growth inhibition [2] -8.27% | viability increase [3] 0.94% | viability [4] 100% | viability [5] 101% | inhibition [6] 0.385% | RAM network inhibition [7] 3.66%

O=c1[nH]c(=S)[nH]nc1Cc1ccccc1
inactive: growth inhibition [1] -10% | growth inhibition [2] 13.4% | viability increase [3] -0.79% | viability [4] 101% | viability [5] 98.2% | inhibition [6] 0.12% | RAM network inhibition [7] 6.46%

O=C(c1cccc(S(=O)(=O)N2CCCC2)c1)c1cccc(S(=O)(=O)N2CCCC2)c1
inactive: growth inhibition [1] -6.99% | growth inhibition [2] -7.98% | viability increase [3] -1.22% | viability [4] 60.7% | viability [5] 56.5% | inhibition [6] 1.09% | RAM network inhibition [7] 5.82%

Cc1ccc(C(=O)N2CCN(C(=O)CN3CCOCC3)C2)cc1
inactive: growth inhibition [1] -4.56% | growth inhibition [2] -13.1% | viability increase [3] -1.25% | viability [4] 95% | viability [5] 97.3% | inhibition [6] -0.175% | RAM network inhibition [7] 0.11%

CCOC(=O)c1ccccc1NC(=O)CC1SC(=NC)N(C)C1=O (stereo unspecified)
inactive: growth inhibition [1] -10.3% | growth inhibition [2] -22.9% | viability increase [3] -2% | viability [4] 102% | viability [5] 96.2% | inhibition [6] 2.04% | RAM network inhibition [7] 4.34%

COC(=O)c1cc(-c2ccc3c(c2)OCO3)nc2ccccc12
inactive: growth inhibition [1] -14.1% | growth inhibition [2] -4.56% | viability increase [3] -0.1% | viability [4] 73.6% | viability [5] 76.3% | inhibition [6] 3.49% | RAM network inhibition [7] 8.14%

Cc1csc2nc(CNS(=O)(=O)c3ccc(-c4ccccc4)cc3)cn12
inactive: growth inhibition [1] -8.76% | growth inhibition [2] 7% | viability increase [3] -1.09% | viability [4] 90.2% | viability [5] 93.7% | inhibition [6] 0.94% | RAM network inhibition [7] 4.87%

Cc1ccc(-n2c(SCC(=O)Nc3nccs3)nc3c(c2=O)SCC3)cc1
inactive: growth inhibition [1] -10.3% | growth inhibition [2] -5.16% | viability increase [3] -6.87% | viability [4] 94.2% | viability [5] 92.2% | inhibition [6] 3.41% | RAM network inhibition [7] 6.62%

CCOCCCNC(=O)CCCn1nc(C)n2c(cc3sccc32)c1=O
inactive: growth inhibition [1] -4.89% | growth inhibition [2] 5.71% | viability increase [3] 0.66% | viability [4] 108% | viability [5] 98% | inhibition [6] 0.895% | RAM network inhibition [7] 4.4%

CC(CCc1ccccc1)NC(=O)C1CCN(C(=O)c2sccc2-n2cccc2)CC1 (stereo unspecified)
inactive: growth inhibition [1] -4.79% | growth inhibition [2] 0.295% | viability increase [3] 2.68% | viability [4] 93.8% | viability [5] 89.3% | inhibition [6] 1.75% | RAM network inhibition [7] 2.14%

O=C(CCc1nc2ccccc2[nH]1)N1CCc2ccccc2C1
inactive: growth inhibition [1] -11.6% | growth inhibition [2] -12.5% | viability increase [3] -1.86% | viability [4] 104% | viability [5] 94.8% | inhibition [6] 0.94% | RAM network inhibition [7] 1.76%

Cc1onc(-c2ccccc2Cl)c1C(=O)Nc1ccc(OCC(=O)N2CCOCC2)cc1
inactive: growth inhibition [1] 2.78% | growth inhibition [2] 5.62% | viability increase [3] -2.3% | viability [4] 104% | viability [5] 99.5% | inhibition [6] 1.5% | RAM network inhibition [7] 5.11%

COc1ccc(NC(=O)CSc2nnc(Cn3c(=O)sc4ccccc43)n2C)cc1OC
inactive: growth inhibition [1] -10.7% | growth inhibition [2] -14.9% | viability increase [3] -2.38% | viability [4] 86.5% | viability [5] 92.2% | inhibition [6] 1.91% | RAM network inhibition [7] 4.34%

COc1ccccc1NC(=O)Cc1noc(CSc2nnc(C)s2)n1
inactive: growth inhibition [1] -3.75% | growth inhibition [2] 0.765% | viability increase [3] -2.11% | viability [4] 97.2% | viability [5] 97.6% | inhibition [6] 0.43% | RAM network inhibition [7] 5.03%

O=C(CCNS(=O)(=O)c1cccc2nsnc12)NCCc1ccccc1
inactive: growth inhibition [1] 3.27% | growth inhibition [2] -1.99% | viability increase [3] -1.34% | viability [4] 105% | viability [5] 97.6% | inhibition [6] 0.11% | RAM network inhibition [7] 1.2%

COc1c(Cl)ccc(Cl)c1C(=O)OCC(=O)O
inactive: growth inhibition [1] -7.06% | growth inhibition [2] -27.7% | viability increase [3] -2.73% | viability [4] 86% | viability [5] 86.9% | inhibition [6] 1.39% | RAM network inhibition [7] 4.54%

COc1ccc(NC(=O)Nc2ccc3nccnc3c2)cc1
inactive: growth inhibition [1] -13.5% | growth inhibition [2] -17.2% | viability increase [3] -4.49% | viability [4] 67.5% | viability [5] 68.7% | inhibition [6] 1.81% | RAM network inhibition [7] 3.72%

O=S(=O)(c1cccs1)N1CCCc2ccccc21
inactive: growth inhibition [1] -13.1% | growth inhibition [2] -18.4% | viability increase [3] -2.75% | viability [4] 83.5% | viability [5] 83.8% | inhibition [6] 1.71% | RAM network inhibition [7] 3.38%

COc1ccc(S(=O)(=O)Nc2ccc3oc(C)c(C(=O)O)c3c2)cc1
inactive: growth inhibition [1] 3.11% | growth inhibition [2] -3.25% | viability increase [3] -2.36% | viability [4] 95.5% | viability [5] 91.2% | inhibition [6] 1.54% | RAM network inhibition [7] 3.39%

Cc1ccsc1-c1nc(CSCC(=O)N2CCN(c3ccccc3)CC2)c(C)o1
inactive: growth inhibition [1] -4.56% | growth inhibition [2] 26.6% | viability increase [3] -3.18% | viability [4] 61.6% | viability [5] 65.6% | inhibition [6] 0.75% | RAM network inhibition [7] 7.89%

Cn1c(=O)c2c(nc(CN3CCCCC3)n2Cc2c(F)cccc2Cl)n(C)c1=O
inactive: growth inhibition [1] -2.88% | growth inhibition [2] -10.9% | viability increase [3] -2.22% | viability [4] 102% | viability [5] 93.2% | inhibition [6] 3.12% | RAM network inhibition [7] 4.38%

CCC(C)Sc1nnc(Cc2cc(=O)[nH]c(=O)[nH]2)n1-c1ccc(F)cc1 (stereo unspecified)
inactive: growth inhibition [1] -0.665% | growth inhibition [2] 15.2% | viability increase [3] -1.78% | viability [4] 97.1% | viability [5] 100% | inhibition [6] 0.605% | RAM network inhibition [7] -1.47%

COc1ccc2c(c1)NC1(O)c3ccccc3C(=O)C21O (stereo unspecified)
inactive: growth inhibition [1] -5.39% | growth inhibition [2] 4.5% | viability increase [3] -1.41% | viability [4] 99.3% | viability [5] 98.3% | inhibition [6] 1.53% | RAM network inhibition [7] 3.44%

CCCSC1=C(C#N)C(c2ccc(O)c(OC)c2)CC(=O)N1 (stereo unspecified)
inactive: growth inhibition [1] -14.9% | growth inhibition [2] -22.5% | viability increase [3] -2.92% | viability [4] 104% | viability [5] 101% | inhibition [6] 1.66% | RAM network inhibition [7] 1.36%

CCOC(=O)N1CCC(NC(=O)Cn2cc3c(n2)CCCCC3)CC1
inactive: growth inhibition [1] -5.77% | growth inhibition [2] 5.48% | viability increase [3] 1.03% | viability [4] 108% | viability [5] 98.6% | inhibition [6] -0.43% | RAM network inhibition [7] 0.41%

Cc1ccc(N2CN=c3s/c(=C\c4ccccn4)c(=O)n3C2)cc1
inactive: growth inhibition [1] -7.53% | growth inhibition [2] 1.19% | viability increase [3] -2.37% | viability [4] 86.8% | viability [5] 98.7% | inhibition [6] -0.31% | RAM network inhibition [7] 3.39%

CC(C)c1cc(NC(=O)CSc2nnc(-c3ccccc3F)n2C)on1
inactive: growth inhibition [1] -6.68% | growth inhibition [2] 2.08% | viability increase [3] 0.77% | viability [4] 98% | viability [5] 101% | inhibition [6] 0.705% | RAM network inhibition [7] 3.69%

COC(=O)C1=CN(C)C=C(C(=O)OC)C1c1ccsc1
inactive: growth inhibition [1] -5% | growth inhibition [2] -4.37% | viability increase [3] -0.22% | viability [4] 104% | viability [5] 89.3% | inhibition [6] 1.96% | RAM network inhibition [7] 0.41%

CCOC(=O)c1ccc(NC(=O)CSc2nc3c(c(=O)n2C)SC(C)C3)cc1 (stereo unspecified)
inactive: growth inhibition [1] 1.02% | growth inhibition [2] 7.47% | viability increase [3] -2.01% | viability [4] 72.9% | viability [5] 74.3% | inhibition [6] 0.975% | RAM network inhibition [7] 3.08%
